≈ marks a conversion by molar mass, not a printed value.
What was measured:
[1] = tested on: P388; assay: Cytotoxic activity against mouse leukemia P388 cell line; type: functional
Summary of the method: (§1)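 Growth inhibition (IC50) of mouse leukemia P388 and human lung cancer PC-6 and PC-12 cells after 72 h continuous exposure to compound; IC50 taken as the concentration giving 50% growth inhibition.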

[2] = Solubility of compound in JP1 at pH 1.2 using UV assay; type: physicochemical; conditions: JP1, pH 1.2
[3] = tested on: PC-12; assay: Cytotoxic activity against human lung cancer PC-12 cell line
[4] = tested on: PC-6; assay: Cytotoxic activity against human lung cancer PC-6 cell line; type: functional; summary of the method: as §1
[5] = Solubility of compound in JP2 at pH 6.8 using UV assay; type: physicochemical; conditions: JP2, pH 6.8
[6] = Solubility in water using UV assay; type: physicochemical
[7] = tested on: Mus musculus; assay: Maximum rate of body weight loss was determined in mice inoculated with B16 melanoma BL6 cells sc at a dose 5.3 mg/kg by intravenous administration; type: functional
Summary of the method: (§2)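 On day 0, B16 melanoma BL6 cells (cultured line) were implanted subcutaneously into C57BL/6 mice, six per group. A single iv or oral dose was given on day 4, and body weight was followed. BWLmax (%) is the maximum rate of body weight loss; a value below 0 means no loss.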

[8] = tested on: Mus musculus; assay: Mean tumor weight was determined in mice inoculated with B16 melanoma BL6 cells sc at a dose 12 mg/kg iv [IR (%) = (1-TWt/TWc)*100]; type: functional
Summary of the method: (§3)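 C57BL/6 mice (six per group) received subcutaneous B16 melanoma BL6 cells on day 0 and a single iv or oral dose on day 4. Tumors were excised and weighed on day 15. Inhibition rate IR (%) = (1 − mean treated tumor weight/mean control tumor weight) × 100.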

[9] = tested on: Mus musculus; assay: Mortality was determined in mice inoculated with B16 melanoma BL6 cells sc at a dose 12 mg/kg by intravenous administration; 0/6; type: functional
[10] = tested on: Mus musculus; assay: Mortality was determined in mice inoculated with B16 melanoma BL6 cells sc at a dose 8 mg/kg by intravenous administration; 0/6; type: functional
[11] = tested on: Mus musculus; assay: Mean tumor weight was determined in mice inoculated with B16 melanoma BL6 cells sc at a dose 8 mg/kg iv [IR (%) = (1-TWt/TWc)*100]; type: functional; summary of the method: as §3
[12] = tested on: Mus musculus; assay: Maximum rate of body weight loss was determined in mice inoculated with B16 melanoma BL6 cells sc at a dose 12 mg/kg by intravenous administration; type: functional; summary of the method: as §2
[13] = tested on: Mus musculus; assay: Mortality was determined in mice inoculated with B16 melanoma BL6 cells sc at a dose 18 mg/kg by intravenous administration; 0/6; type: functional
[14] = tested on: Mus musculus; assay: Maximum rate of body weight loss was determined in mice inoculated with B16 melanoma BL6 cells sc at a dose 8 mg/kg by intravenous administration; type: functional; summary of the method: as §2
[15] = tested on: Mus musculus; assay: Mortality was determined in mice inoculated with B16 melanoma BL6 cells sc at a dose 27 mg/kg by peroral administration; 0/6; type: functional; conditions: route oral
[16] = tested on: Mus musculus; assay: Maximum rate of body weight loss was determined in mice inoculated with B16 melanoma BL6 cells sc at a dose 12 mg/kg by peroral administration; type: functional; conditions: route oral; summary of the method: as §2
[17] = tested on: Mus musculus; assay: Mortality was determined in mice inoculated with B16 melanoma BL6 cells sc at a dose 8 mg/kg by peroral administration; 0/6; type: functional; conditions: route oral
[18] = tested on: Mus musculus; assay: Mean tumor weight was determined in mice inoculated with B16 melanoma BL6 cells sc at a dose 18 mg/kg iv [IR (%) = (1-TWt/TWc)*100]; type: functional; summary of the method: as §3
[19] = tested on: Mus musculus; assay: Mean tumor weight was determined in mice inoculated with B16 melanoma BL6 cells sc at a dose 27 mg/kg po [IR (%) = (1-TWt/TWc)*100]; type: functional; summary of the method: as §3
[20] = tested on: Mus musculus; assay: Maximum rate of body weight loss was determined in mice inoculated with B16 melanoma BL6 cells sc at a dose 27 mg/kg by peroral administration; type: functional; conditions: route oral; summary of the method: as §2
[21] = tested on: Mus musculus; assay: Maximum rate of body weight loss was determined in mice inoculated with B16 melanoma BL6 cells sc at a dose 8 mg/kg by peroral administration; type: functional; conditions: route oral; summary of the method: as §2
[22] = tested on: Mus musculus; assay: Mean tumor weight was determined in mice inoculated with B16 melanoma BL6 cells sc at a dose 12 mg/kg po [IR (%) = (1-TWt/TWc)*100]; type: functional; summary of the method: as §3
[23] = tested on: Mus musculus; assay: Maximum rate of body weight loss was determined in mice inoculated with B16 melanoma BL6 cells sc at a dose 18 mg/kg by peroral administration; type: functional; conditions: route oral; summary of the method: as §2
[24] = tested on: Mus musculus; assay: Mean tumor weight was determined in mice inoculated with B16 melanoma BL6 cells sc at a dose 18 mg/kg po [IR (%) = (1-TWt/TWc)*100]; type: functional; summary of the method: as §3
[25] = tested on: Mus musculus; assay: Mean tumor weight was determined in mice inoculated with B16 melanoma BL6 cells sc at a dose 8 mg/kg po [IR (%) = (1-TWt/TWc)*100]; type: functional; summary of the method: as §3
[26] = tested on: Mus musculus; assay: Mean tumor weight was determined in mice inoculated with B16 melanoma BL6 cells sc at a dose 5.3 mg/kg iv [IR (%) = (1-TWt/TWc)*100]; type: functional; summary of the method: as §3
[27] = tested on: Mus musculus; assay: Mortality was determined in mice inoculated with B16 melanoma BL6 cells sc at a dose 5.3 mg/kg by intravenous administration; 0/6; type: functional
[28] = tested on: Mus musculus; assay: Maximum rate of body weight loss was determined in mice inoculated with B16 melanoma BL6 cells sc at a dose 18 mg/kg by intravenous administration; type: functional; summary of the method: as §2
[29] = tested on: Mus musculus; assay: Mortality was determined in mice inoculated with B16 melanoma BL6 cells sc at a dose 12 mg/kg by peroral administration; 0/6; type: functional; conditions: route oral
[30] = tested on: Mus musculus; assay: Mortality was determined in mice inoculated with B16 melanoma BL6 cells sc at a dose 18 mg/kg by peroral administration; 0/6; type: functional; conditions: route oral
[31] = tested on: Mus musculus; assay: Mortality rate in mice inoculated with B16 melanoma BL6 cells sc at a dose 12 mg/kg by intravenous administration; 0/6; type: functional
[32] = tested on: Mus musculus; assay: Mortality was determined in mice inoculated with B16 melanoma BL6 cells sc at a dose 18 mg/kg by peroral administration; 2/6; type: functional; conditions: route oral
[33] = tested on: Mus musculus; assay: Mortality rate in mice inoculated with B16 melanoma BL6 cells sc at a dose 8 mg/kg by peroral administration; 0/6; type: functional; conditions: route oral
[34] = tested on: Mus musculus; assay: Mortality rate in mice inoculated with B16 melanoma BL6 cells sc at a dose 18 mg/kg by intravenous administration; 0/6; type: functional

CC(=O)O[C@@]12CO[C@@H]1CC[C@@]1(C)[C@@H]3O[C@H](CN4CCOCC4)O[C@@H]3C3=C(C)[C@@H](OC(=O)[C@](C)(O)[C@@H](NC(=O)OC(C)(C)C)c4ccccc4)C[C@@](O)([C@@H](OC(=O)c4ccccc4)[C@@H]12)C3(C)C
GI50 [1]: 0.02 ng/mL (≈ 2.18e-05 µM) | solubility [2]: 350 µg/mL (≈ 381 µM) | GI50 [3]: 0.07 ng/mL (≈ 7.62e-05 µM) | GI50 [4]: 0.47 ng/mL (≈ 0.000511 µM) | solubility [5]: < 4 µg/mL | solubility [6]: < 4 µg/mL

CC(=O)O[C@@]12CO[C@@H]1CC[C@@]1(C)[C@@H]3O[C@H](CN4CCOCC4)O[C@@H]3C3=C(C)[C@@H](OC(=O)[C@H](O)[C@@H](NC(=O)OC(C)(C)C)c4ccccn4)C[C@@](O)([C@@H](OC(=O)c4ccccc4)[C@@H]12)C3(C)C
GI50 [1]: 0.18 ng/mL (≈ 0.000199 µM) | BWLmax [7]: <0% | solubility [2]: 1700 µg/mL (≈ 1880 µM) | GI50 [3]: 0.21 ng/mL (≈ 0.000232 µM) | IR [8]: 94.4% | Mortality [9]: 0 | Mortality [10]: 0 | IR [11]: 87.2% | BWLmax [12]: <0% | GI50 [4]: 0.39 ng/mL (≈ 0.00043 µM) | Mortality [13]: 0 | BWLmax [14]: <0% | Mortality [15]: 0 | BWLmax [16]: <0% | Mortality [17]: 0 | IR [18]: 95.6% | IR [19]: 97.3% | BWLmax [20]: 4.5% | BWLmax [21]: <0% | solubility [5]: 11 µg/mL (≈ 12.1 µM) | IR [22]: 84.9% | BWLmax [23]: 0.3% | IR [24]: 93.3% | IR [25]: 27.2% | solubility [6]: 14 µg/mL (≈ 15.5 µM) | IR [26]: 62.4% | Mortality [27]: 0 | BWLmax [28]: 3.7% | Mortality [29]: 0 | Mortality [30]: 0

CC(=O)O[C@@]12CO[C@@H]1CC[C@@]1(C)[C@@H]3O[C@H](CN4CCOCC4)O[C@@H]3C3=C(C)[C@@H](OC(=O)[C@](C)(O)[C@@H](NC(=O)OC(C)(C)C)c4ccccn4)C[C@@](O)([C@@H](OC(=O)c4ccccc4)[C@@H]12)C3(C)C
GI50 [1]: 0.12 ng/mL (≈ 0.00013 µM) | solubility [2]: 1800 µg/mL (≈ 1960 µM) | GI50 [3]: 0.06 ng/mL (≈ 6.52e-05 µM) | IR [8]: 96.4% | Mortality [31]: 0 | Mortality [32]: 2 | BWLmax [12]: 13.5% | GI50 [4]: 0.11 ng/mL (≈ 0.00012 µM) | BWLmax [16]: <0% | BWLmax [21]: <0% | Mortality [33]: 0 | solubility [5]: 5 µg/mL (≈ 5.43 µM) | IR [22]: 92.2% | BWLmax [23]: 18.1% | IR [24]: 98% | Mortality [34]: 0 | IR [25]: 42.2% | solubility [6]: 6 µg/mL (≈ 6.52 µM) | Mortality [29]: 0

— ChEMBL document CHEMBL1136257, “New highly active taxoids from 9beta-dihydrobaccatin-9,10-acetals. Part 3” (Bioorg Med Chem Lett, 2003)
